Reference: ChEMBL document CHEMBL4376814, “Novel cyclin-dependent kinase 9 (CDK9) inhibitor with suppression of cancer stemness activity against non-small-cell lung cancer” (Eur J Med Chem, 2019)
Calls of active or inactive are those of the source. The calls are words filed in the database; no cut-off is given here.

Assays:
[1] = target: CDK6/cyclin D3 (Homo sapiens) (UniProt P30281+Q00534); assay: Inhibition of recombinant full-length human CDK6/cyclinD3 at 1 uM using Histone H1 as substrate measured after 40 mins in presence of [gamma33P]ATP by scintillation counting method relative to control; format: protein-complex assay
[2] = tested on: Glycogen synthase kinase-3 alpha (Homo sapiens), P49840 [UNDEFINED MUTATION]; assay: Inhibition of recombinant full-length human GSK3alpha (2 to end residues) S449A mutant at 1 uM using phospho GS2 peptide as substrate measured after 40 mins in presence of [gamma33P]ATP by scintillation counting method relative to control
[3] = target: Serine/threonine-protein kinase D3 (Homo sapiens) (UniProt O94806); assay: Inhibition of recombinant full-length human PKD3 at 1 uM using KKLRRTLSVA as substrate measured after 40 mins in presence of [gamma33P]ATP by scintillation counting method relative to control
[4] = target: Tyrosine-protein kinase receptor TYRO3 (Homo sapiens) (UniProt Q06418); assay: Inhibition of human RSE (451 to end residues) at 1 uM using KVEKIGEGTYGVVYK as substrate measured after 40 mins in presence of [gamma33P]ATP by scintillation counting method relative to control
Summary of the method: (§1)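 Percent inhibition of kinase activity at a single compound concentration, measured by the outsourced Eurofins KinaseProfiler panel. Values are the mean of two independent experiments.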

[5] = tested on: A549; assay: Induction of apoptosis in human A549 cells assessed as late apoptotic cells at 0.5 uM after 48 hrs by AnnexinV-FITC/PI staining-based flow cytometric analysis (reference value: 7.66%); format: functional
[6] = tested on: SiHa; assay: Antiproliferative activity against human SiHa cells assessed as inhibition of cell viability at 10 uM after 72 hrs by CCK-8 assay relative to control; format: functional
Summary of the method: (§2)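 Single-concentration viability screen using CCK-8. Cells were seeded at 3000/well and treated for 72 h. A450 read after 1-4 h with reagent. Percent inhibition calculated against untreated control and blank wells as (Ac−As)/(Ac−Ab)×100%.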

[7] = target: Aurora kinase B (Homo sapiens) (UniProt Q96GD4); assay: Inhibition of recombinant full-length human AURKB at 1 uM using AKRRRLSSLRA as substrate measured after 40 mins in presence of [gamma33P]ATP by scintillation counting method relative to control
[8] = tested on: PI3-kinase p110-alpha/p85-alpha (Homo sapiens), P27986+P42336 [E542K]; assay: Inhibition of recombinant full-length human PI3K p110alpha/p85alpha E542K mutant at 1 uM using phosphatidylinositol-4, 5-bisphosphate as substrate measured after 40 mins by HTRF assay relative to control
[9] = target: Serine/threonine-protein kinase 4 (Homo sapiens) (UniProt Q13043); assay: Inhibition of recombinant full-length human MST1 at 1 uM using KKSRGDYMTMQIG as substrate measured after 40 mins in presence of [gamma33P]ATP by scintillation counting method relative to control
[10] = target: Focal adhesion kinase 1 (Homo sapiens) (UniProt Q05397); assay: Inhibition of recombinant human FAK (411 to 686 residues) at 1 uM using EEEEYEEEEEEYYIIEEEEEEYEEEEEEYYEEEEEEKKKK as substrate measured after 40 mins in presence of [gamma33P]ATP by scintillation counting method relative to control
[11] = target: Tyrosine-protein kinase JAK2 (Homo sapiens) (UniProt O60674); assay: Inhibition of recombinant human JAK2 (808 to end residues) at 1 uM using KTFCGTPEYLAPEVRREPRILSEEEQEMFRDFDYIADWC as substrate measured after 40 mins in presence of [gamma33P]ATP by scintillation counting method relative to control
[12] = tested on: A549; assay: Inhibition of tumorsphere formation in human A549 cells assessed as decrease in number of spheres at 0.25 to 1 uM after 2 weeks by microscopic analysis; format: functional, cell-based
[13] = target: Ribosomal protein S6 kinase alpha-5 (Homo sapiens) (UniProt O75582); assay: Inhibition of recombinant human MSK1 (2 to end residues) at 1 uM using GRPRTSSFAEGKK as substrate measured after 40 mins in presence of [gamma33P]ATP by scintillation counting method relative to control
[14] = target: Tyrosine-protein kinase FRK (Homo sapiens) (UniProt P42685); assay: Inhibition of human PTK5 (218 to end residues) at 1 uM using GGEEEEYFELVKKKK as substrate measured after 40 mins in presence of [gamma33P]ATP by scintillation counting method relative to control; summary of the method: as §1
[15] = species on record: Homo sapiens; assay: Inhibition of recombinant full-length human AURKA I31F mutant at 1 uM using LRRASLG as substrate measured after 40 mins in presence of [gamma33P]ATP by scintillation counting method relative to control
[16] = tested on: HepG2; assay: Antiproliferative activity against human HepG2 cells assessed as inhibition of cell viability at 10 uM after 72 hrs by CCK-8 assay relative to control; format: functional; conditions: HepG2, 72 h; summary of the method: as §2
[17] = target: Insulin receptor (Homo sapiens) (UniProt P06213); assay: Inhibition of recombinant human IR (1005 to 1310 residues) at 1 uM using KKSRGDYMTMQIG as substrate measured after 40 mins in presence of [gamma33P]ATP by scintillation counting method relative to control
[18] = target: Calcium/calmodulin-dependent protein kinase type 1G (Homo sapiens) (UniProt Q96NX5); assay: Inhibition of full-length recombinant human CaMK1 gamma at 1 uM using KKLRRTLSFAEPG as substrate measured after 40 mins in presence of [gamma33P]ATP by scintillation counting method relative to control; summary of the method: as §1
[19] = tested on: Serine/threonine-protein kinase N1 (Homo sapiens), Q16512 [V901I]; assay: Inhibition of human PRK1 V901I mutant (498 to end residues) at 1 uM using KKLNRTLSFAEPG as substrate measured after 40 mins in presence of [gamma33P]ATP by scintillation counting method relative to control; summary of the method: as §1
[20] = tested on: MCF7; assay: Antiproliferative activity against human MCF7 cells assessed as inhibition of cell viability at 10 uM after 72 hrs by CCK-8 assay relative to control; format: functional; conditions: MCF7, 72 h; summary of the method: as §2
[21] = target: Myotonin-protein kinase (Homo sapiens) (UniProt Q09013); assay: Inhibition of recombinant human DMPK (1 to 549 residues) at 1 uM using KKSRGDYMTMQIG as substrate measured after 40 mins in presence of [gamma33P]ATP by scintillation counting method relative to control
[22] = target: Ephrin type-A receptor 5 (Homo sapiens) (UniProt P54756); assay: Inhibition of recombinant human EphA5 (655 to 956 residues) at 1 uM using poly(Glu, Tyr) 4:1 as substrate measured after 40 mins in presence of [gamma33P]ATP by scintillation counting method relative to control
Ephrin type-A receptor 5 (Homo sapiens), sequence (P54756 whole entry, the tested form may be a part): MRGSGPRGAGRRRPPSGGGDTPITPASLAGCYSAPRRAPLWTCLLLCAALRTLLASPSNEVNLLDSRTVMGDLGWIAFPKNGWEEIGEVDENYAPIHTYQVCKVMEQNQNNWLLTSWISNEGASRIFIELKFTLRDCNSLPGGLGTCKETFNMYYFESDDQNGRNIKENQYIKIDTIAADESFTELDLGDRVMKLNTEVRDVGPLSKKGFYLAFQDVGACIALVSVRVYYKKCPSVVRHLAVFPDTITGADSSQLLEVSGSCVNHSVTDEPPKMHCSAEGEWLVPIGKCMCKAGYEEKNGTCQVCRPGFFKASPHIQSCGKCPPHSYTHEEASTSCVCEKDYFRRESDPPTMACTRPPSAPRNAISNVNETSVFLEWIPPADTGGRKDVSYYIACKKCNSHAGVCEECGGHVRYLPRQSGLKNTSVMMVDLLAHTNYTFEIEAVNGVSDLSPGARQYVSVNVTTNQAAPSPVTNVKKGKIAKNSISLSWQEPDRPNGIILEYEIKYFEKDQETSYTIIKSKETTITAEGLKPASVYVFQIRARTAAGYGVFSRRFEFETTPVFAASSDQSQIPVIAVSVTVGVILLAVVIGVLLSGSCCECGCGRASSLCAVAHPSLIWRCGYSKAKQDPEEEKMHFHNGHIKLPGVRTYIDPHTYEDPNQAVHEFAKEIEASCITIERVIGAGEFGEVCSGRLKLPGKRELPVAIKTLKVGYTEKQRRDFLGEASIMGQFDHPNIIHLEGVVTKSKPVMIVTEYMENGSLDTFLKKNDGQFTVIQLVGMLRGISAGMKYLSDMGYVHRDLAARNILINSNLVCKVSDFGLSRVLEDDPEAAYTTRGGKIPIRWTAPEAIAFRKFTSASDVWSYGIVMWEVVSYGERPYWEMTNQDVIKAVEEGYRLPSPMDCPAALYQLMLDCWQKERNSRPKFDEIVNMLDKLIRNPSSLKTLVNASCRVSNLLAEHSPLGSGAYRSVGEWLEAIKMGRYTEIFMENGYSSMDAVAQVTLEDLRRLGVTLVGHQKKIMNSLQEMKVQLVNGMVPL

Myotonin-protein kinase (Homo sapiens), sequence (Q09013 whole entry, the tested form may be a part): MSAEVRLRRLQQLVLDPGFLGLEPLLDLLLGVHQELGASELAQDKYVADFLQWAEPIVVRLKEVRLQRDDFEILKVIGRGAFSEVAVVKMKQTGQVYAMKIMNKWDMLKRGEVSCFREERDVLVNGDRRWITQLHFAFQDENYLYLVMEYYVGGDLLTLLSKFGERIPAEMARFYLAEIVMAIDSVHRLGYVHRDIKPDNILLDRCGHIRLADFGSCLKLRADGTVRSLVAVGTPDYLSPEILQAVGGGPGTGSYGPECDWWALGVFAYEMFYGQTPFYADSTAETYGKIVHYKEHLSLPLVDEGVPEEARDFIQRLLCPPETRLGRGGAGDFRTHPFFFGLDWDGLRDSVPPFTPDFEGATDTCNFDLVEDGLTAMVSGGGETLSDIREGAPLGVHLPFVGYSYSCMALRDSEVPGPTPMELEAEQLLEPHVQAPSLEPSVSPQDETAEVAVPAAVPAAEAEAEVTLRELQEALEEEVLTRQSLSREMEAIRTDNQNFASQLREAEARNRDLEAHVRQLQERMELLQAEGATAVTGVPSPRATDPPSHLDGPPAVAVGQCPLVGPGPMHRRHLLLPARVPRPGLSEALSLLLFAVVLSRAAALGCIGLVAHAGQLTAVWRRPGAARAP
Glycogen synthase kinase-3 alpha (Homo sapiens), P49840 [UNDEFINED MUTATION], sequence (P49840 whole entry, looked up, stated change not applied): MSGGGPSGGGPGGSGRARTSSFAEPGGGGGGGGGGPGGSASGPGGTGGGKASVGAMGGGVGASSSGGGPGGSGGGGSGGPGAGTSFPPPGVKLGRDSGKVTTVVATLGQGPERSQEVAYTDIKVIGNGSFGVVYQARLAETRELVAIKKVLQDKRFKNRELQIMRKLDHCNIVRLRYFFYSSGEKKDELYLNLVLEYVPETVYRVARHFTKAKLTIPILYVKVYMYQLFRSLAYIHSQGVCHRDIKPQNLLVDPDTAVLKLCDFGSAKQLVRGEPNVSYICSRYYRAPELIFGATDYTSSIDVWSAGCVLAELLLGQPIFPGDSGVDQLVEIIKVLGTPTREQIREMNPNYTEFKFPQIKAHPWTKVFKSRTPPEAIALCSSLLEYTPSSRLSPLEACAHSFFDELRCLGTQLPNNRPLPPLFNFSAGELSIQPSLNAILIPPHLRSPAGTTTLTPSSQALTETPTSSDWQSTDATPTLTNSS
Calcium/calmodulin-dependent protein kinase type 1G (Homo sapiens), sequence (Q96NX5 whole entry): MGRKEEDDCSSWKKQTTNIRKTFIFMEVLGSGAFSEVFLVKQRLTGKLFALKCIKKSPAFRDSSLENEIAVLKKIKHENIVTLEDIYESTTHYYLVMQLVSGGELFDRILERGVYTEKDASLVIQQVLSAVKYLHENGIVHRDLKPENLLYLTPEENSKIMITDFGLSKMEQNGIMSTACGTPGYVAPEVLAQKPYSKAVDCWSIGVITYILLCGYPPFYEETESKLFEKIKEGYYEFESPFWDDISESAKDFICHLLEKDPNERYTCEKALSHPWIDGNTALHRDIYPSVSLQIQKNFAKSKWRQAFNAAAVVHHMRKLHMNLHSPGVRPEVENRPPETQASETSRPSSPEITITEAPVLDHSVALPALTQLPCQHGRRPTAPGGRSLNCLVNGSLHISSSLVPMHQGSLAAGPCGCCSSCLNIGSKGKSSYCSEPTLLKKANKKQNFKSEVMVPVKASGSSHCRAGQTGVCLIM
Serine/threonine-protein kinase 4 (Homo sapiens), sequence (Q13043 whole entry, the tested form may be a part): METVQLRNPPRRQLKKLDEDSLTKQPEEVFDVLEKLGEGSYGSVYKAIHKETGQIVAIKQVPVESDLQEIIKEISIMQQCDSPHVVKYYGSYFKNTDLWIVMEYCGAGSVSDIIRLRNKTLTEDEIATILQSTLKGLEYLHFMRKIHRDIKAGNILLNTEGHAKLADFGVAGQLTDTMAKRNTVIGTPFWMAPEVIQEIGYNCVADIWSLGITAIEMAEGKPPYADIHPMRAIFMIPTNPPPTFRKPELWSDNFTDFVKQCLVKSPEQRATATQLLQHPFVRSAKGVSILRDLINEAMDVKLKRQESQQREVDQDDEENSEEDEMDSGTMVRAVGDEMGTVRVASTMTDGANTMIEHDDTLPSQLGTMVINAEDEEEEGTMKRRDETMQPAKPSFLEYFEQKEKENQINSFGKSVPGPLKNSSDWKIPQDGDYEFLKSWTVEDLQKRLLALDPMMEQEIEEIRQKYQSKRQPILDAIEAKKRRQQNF
Aurora kinase B (Homo sapiens), sequence (Q96GD4 whole entry): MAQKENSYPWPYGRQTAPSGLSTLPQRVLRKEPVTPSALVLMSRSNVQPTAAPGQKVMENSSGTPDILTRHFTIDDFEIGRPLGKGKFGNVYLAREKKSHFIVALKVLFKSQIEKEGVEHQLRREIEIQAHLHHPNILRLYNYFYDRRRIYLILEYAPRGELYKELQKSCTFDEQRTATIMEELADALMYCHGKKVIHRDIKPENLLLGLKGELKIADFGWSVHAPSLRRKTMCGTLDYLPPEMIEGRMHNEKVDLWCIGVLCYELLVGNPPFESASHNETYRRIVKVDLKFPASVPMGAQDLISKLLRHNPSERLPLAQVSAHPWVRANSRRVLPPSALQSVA
Tyrosine-protein kinase receptor TYRO3 (Homo sapiens), sequence (Q06418 whole entry): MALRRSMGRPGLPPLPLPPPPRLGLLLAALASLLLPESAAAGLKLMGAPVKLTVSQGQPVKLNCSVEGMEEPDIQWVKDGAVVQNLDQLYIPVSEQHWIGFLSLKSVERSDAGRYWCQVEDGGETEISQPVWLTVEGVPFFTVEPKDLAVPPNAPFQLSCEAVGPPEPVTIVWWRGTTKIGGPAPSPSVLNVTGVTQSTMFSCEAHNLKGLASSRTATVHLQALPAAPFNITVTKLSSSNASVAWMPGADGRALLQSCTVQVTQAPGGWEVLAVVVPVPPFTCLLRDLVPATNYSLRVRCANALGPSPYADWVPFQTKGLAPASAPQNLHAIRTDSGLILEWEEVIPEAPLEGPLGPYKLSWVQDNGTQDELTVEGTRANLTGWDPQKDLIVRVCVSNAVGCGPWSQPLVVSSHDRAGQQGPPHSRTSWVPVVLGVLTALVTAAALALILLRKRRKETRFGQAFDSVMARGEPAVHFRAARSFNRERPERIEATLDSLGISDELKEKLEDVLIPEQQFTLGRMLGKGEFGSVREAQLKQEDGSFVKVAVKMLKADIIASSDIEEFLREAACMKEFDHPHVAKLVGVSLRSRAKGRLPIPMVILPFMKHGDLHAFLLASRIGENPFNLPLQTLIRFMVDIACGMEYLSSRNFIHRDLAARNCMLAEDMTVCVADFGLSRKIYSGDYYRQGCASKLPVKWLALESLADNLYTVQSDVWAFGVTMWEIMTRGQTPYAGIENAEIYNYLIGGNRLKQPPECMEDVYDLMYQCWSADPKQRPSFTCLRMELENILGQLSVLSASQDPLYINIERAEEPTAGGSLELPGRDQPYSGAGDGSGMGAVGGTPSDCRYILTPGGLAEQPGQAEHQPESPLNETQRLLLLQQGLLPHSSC
Tyrosine-protein kinase FRK (Homo sapiens), sequence (P42685 whole entry): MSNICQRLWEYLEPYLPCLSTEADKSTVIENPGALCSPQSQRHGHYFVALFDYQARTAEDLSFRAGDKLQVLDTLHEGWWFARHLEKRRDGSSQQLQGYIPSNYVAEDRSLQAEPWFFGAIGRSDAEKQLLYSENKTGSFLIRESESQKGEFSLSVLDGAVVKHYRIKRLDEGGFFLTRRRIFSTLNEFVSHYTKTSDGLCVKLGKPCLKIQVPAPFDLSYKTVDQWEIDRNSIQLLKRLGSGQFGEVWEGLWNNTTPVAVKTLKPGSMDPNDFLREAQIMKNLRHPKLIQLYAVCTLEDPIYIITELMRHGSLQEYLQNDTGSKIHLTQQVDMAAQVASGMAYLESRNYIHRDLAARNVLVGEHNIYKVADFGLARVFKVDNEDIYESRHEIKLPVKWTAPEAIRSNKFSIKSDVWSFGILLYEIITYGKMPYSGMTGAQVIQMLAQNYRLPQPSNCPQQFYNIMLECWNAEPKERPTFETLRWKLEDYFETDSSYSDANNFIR

## CN(C)C(=O)c1cc2cnc(Nc3ccc(NC(=O)CCCCCCCN=C=S)cc3)nc2n1C1CCCC1
[1]
  inhibition: 79%
[2]
  inhibition: 17%
[3]
  inhibition: 15%
[4]
  inhibition: 26%
[5]
  Activity: 13.8%
[6]
  inhibition at 10 µM: 97%
[7]
  inhibition: 99%
[8]
  inhibition: 10%
[9]
  inhibition: 17%
[10]
  inhibition: 22%
[11]
  inhibition: 4%
[12]
  Activity: Active
[13]
  inhibition: 5%
[14]
  inhibition: 15%
[15]
  inhibition: 95%
[16]
  inhibition at 10 µM: 76%
[17]
  inhibition: -6%
[18]
  inhibition: 21%
[19]
  inhibition: 3%
[20]
  inhibition at 10 µM: 98%
[21]
  inhibition: 5%
[22]
  inhibition: 6%
